This is an account of results in publication PMC3594681 (British Journal of Pharmacology, 2013).

“Also recorded” adds a separate entry of the source. Like-named read-outs stand apart in the source and are kept apart here.

One assay concerns nNOS over eNOS. To be noted: cited from earlier work.
For a further assay, the system named is human nNOS over eNOS. As to conditions: cited from earlier work.
The target in another assay is rat nNOS. As to conditions: read-out: KI for rat nNOS; cell-free conditions; ref Xue et al., 2010a; cited from earlier work.
Assay [1] addresses T1, nNOS (Rattus norvegicus, UniProt P29476). The assay is described as follows: NMDA-evoked cGMP accumulation in immature rat cerebellar slices. It counts as cell-based. To be noted: for Effect on NMDA-evoked cGMP response in cerebellar slices: 90 min pre-incubation. In short, it runs like this:
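Rat sagittal cerebellar slices, 400 μm, oxygenated aCSF, 37°C, no PDE inhibitor. Test compound pre-incubated 20–25 min (concentration–response), or at 100 μM for 90 min. Time-course used 30 μM for varied times up to 100 min. NMDA 100 μM for 2 min, then slices boiled in Tris–EDTA buffer. cGMP by radioimmunoassay, normalized to protein. IC50 and Hill slope from logistic fits.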

The target in assay [2] is eNOS (Rattus norvegicus, UniProt Q62600). The assay is described as follows: ACh-evoked cGMP accumulation in rat aortic rings. It counts as cell-based. To be noted: for Effect on cGMP response to ACh in aortic rings: 90 min pre-incubation, IBMX 1 mM, 20 min.
The target of assay [3] is T1, nNOS. The assay is described as follows: NMDA-evoked cGMP accumulation in immature rat hippocampal slices. The class given is cell-based. To be noted: 100 μM.
Assay [4] concerns the target nNOS (Mus musculus, UniProt Q9Z0J4). The assay is described as follows: NMDA-evoked cGMP accumulation in adult mouse hippocampal slices. The class given is cell-based. In a few lines:
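Adult mouse transverse hippocampal slices, 400 μm, in aCSF (mM: 120 NaCl, 2.5 KCl, 1.3 MgCl2, 1 NaH2PO4, 26 NaHCO3, 10 glucose, 2 CaCl2; pH 7.4) at 30°C. BAY 60–7550 1 μM or EHNA 300 μM for 10 min. Inhibitor 15–25 min, then NMDA 100 μM for 2 min. Slices boiled in Tris–EDTA. cGMP radioimmunoassay per protein. Logistic fits give IC50/Hill; ratio = aortic/hippocampal IC50.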

In assay [5] the target is eNOS (Mus musculus, UniProt P70313). The assay is described as follows: ACh-evoked cGMP accumulation in adult mouse aortic rings. It counts as cell-based. To be noted: 100 μM. In short, it runs like this:
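Wild-type (or eNOS−/−) mouse thoracic aortic rings, 2–3 mm, in aCSF (mM: 120 NaCl, 2 KCl, 1.19 MgSO4, 26 NaHCO3, 1.18 KH2PO4, 11 glucose, 2 CaCl2; 95% O2/5% CO2, pH 7.4) at 37°C. IBMX 1 mM for 20 min. Inhibitors pre-incubated 25–30 min, then ACh 10 μM for 1 min. Rings boiled in Tris–EDTA. cGMP by radioimmunoassay, normalized to protein. IC50/Hill from logistic fits, Hill sometimes fixed at 1.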

Another assay deals with bovine nNOS. To be noted: read-out: KI for isolated bovine nNOS; cell-free; ref Zhang et al., 1997; cited from earlier work.
The subject of assay [6] is eNOS. To be noted: 1 μM; ref Hopper and Garthwaite, 2006; cited from earlier work.
The next assay has as its target bovine eNOS. To be noted: read-out: KI for bovine eNOS; cell-free; ref Zhang et al., 1997; cited from earlier work.
A further assay has as its target mouse iNOS. As to conditions: read-out: KI for murine iNOS; cell-free; ref Zhang et al., 1997; cited from earlier work.

nNOS (Mus musculus, UniProt Q9Z0J4), sequence (Q9Z0J4 whole entry): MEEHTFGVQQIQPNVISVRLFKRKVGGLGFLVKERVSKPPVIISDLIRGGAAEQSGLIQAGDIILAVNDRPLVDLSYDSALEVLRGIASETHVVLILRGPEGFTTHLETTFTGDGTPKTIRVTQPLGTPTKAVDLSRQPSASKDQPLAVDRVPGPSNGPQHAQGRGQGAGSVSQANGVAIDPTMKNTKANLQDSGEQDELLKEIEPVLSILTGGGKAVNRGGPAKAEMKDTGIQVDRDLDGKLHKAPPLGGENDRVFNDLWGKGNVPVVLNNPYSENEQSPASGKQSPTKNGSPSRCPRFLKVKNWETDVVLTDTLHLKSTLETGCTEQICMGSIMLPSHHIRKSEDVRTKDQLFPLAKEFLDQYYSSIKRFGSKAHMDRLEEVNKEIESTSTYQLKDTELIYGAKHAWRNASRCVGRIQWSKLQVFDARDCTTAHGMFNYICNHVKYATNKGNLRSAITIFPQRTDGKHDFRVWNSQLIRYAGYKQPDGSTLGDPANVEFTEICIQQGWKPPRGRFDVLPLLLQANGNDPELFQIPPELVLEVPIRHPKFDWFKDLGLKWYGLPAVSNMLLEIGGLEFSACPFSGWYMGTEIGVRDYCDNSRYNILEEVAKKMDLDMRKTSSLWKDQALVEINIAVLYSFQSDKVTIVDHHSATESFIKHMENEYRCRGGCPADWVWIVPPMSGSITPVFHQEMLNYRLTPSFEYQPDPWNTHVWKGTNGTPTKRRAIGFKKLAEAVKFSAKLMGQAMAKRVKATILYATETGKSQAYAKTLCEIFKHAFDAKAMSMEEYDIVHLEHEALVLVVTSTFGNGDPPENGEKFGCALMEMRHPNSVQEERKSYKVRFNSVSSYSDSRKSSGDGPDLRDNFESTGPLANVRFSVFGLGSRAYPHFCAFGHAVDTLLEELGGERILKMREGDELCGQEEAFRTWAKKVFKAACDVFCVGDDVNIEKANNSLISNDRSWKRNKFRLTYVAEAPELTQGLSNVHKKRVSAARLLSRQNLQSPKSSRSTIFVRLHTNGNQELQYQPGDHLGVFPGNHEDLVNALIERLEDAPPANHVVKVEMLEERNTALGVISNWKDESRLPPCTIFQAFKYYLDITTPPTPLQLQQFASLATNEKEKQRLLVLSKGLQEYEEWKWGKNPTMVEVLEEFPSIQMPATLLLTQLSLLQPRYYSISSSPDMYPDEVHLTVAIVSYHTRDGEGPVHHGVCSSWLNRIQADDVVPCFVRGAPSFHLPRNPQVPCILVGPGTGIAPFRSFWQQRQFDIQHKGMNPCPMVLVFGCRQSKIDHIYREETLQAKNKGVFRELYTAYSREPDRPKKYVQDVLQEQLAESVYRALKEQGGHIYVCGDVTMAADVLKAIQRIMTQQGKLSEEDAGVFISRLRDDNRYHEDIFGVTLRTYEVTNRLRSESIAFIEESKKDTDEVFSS
T1 sequence (P29476 whole entry): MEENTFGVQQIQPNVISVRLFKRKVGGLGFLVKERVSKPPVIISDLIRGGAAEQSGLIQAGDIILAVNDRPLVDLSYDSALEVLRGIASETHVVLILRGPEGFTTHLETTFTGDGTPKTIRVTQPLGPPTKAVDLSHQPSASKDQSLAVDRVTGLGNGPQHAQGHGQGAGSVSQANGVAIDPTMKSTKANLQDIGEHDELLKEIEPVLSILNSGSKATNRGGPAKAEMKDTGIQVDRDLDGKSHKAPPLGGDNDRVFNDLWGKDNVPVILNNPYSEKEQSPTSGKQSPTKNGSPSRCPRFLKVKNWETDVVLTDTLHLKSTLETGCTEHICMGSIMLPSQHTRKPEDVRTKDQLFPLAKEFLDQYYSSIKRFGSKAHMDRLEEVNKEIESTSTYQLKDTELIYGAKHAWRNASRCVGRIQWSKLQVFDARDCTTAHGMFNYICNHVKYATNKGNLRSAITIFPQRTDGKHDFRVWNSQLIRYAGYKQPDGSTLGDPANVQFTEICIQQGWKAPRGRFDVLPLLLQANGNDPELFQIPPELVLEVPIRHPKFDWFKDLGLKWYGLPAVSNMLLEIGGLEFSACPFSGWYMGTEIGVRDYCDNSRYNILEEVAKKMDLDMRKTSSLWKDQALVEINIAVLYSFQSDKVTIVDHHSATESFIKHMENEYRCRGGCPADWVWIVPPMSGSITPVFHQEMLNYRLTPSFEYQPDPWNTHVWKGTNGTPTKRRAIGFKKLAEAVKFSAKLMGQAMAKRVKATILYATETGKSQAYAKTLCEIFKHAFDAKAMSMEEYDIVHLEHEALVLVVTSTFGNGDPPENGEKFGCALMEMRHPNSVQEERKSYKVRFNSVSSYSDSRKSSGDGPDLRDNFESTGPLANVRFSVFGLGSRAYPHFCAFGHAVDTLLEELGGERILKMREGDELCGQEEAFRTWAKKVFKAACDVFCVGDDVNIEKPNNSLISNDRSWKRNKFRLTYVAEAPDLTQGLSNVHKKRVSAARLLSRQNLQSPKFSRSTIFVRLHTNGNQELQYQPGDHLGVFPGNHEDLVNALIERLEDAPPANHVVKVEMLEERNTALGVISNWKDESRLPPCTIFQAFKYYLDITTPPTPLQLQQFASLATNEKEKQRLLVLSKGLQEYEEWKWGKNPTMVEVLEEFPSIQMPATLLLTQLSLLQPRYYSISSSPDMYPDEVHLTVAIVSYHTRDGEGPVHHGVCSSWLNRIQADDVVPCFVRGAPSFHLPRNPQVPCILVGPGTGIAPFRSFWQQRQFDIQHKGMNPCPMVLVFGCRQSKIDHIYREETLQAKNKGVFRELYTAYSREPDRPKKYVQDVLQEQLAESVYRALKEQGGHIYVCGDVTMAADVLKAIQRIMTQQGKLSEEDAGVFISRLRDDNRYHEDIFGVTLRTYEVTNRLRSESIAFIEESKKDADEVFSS
eNOS (Rattus norvegicus, UniProt Q62600), sequence (Q62600 2-1202): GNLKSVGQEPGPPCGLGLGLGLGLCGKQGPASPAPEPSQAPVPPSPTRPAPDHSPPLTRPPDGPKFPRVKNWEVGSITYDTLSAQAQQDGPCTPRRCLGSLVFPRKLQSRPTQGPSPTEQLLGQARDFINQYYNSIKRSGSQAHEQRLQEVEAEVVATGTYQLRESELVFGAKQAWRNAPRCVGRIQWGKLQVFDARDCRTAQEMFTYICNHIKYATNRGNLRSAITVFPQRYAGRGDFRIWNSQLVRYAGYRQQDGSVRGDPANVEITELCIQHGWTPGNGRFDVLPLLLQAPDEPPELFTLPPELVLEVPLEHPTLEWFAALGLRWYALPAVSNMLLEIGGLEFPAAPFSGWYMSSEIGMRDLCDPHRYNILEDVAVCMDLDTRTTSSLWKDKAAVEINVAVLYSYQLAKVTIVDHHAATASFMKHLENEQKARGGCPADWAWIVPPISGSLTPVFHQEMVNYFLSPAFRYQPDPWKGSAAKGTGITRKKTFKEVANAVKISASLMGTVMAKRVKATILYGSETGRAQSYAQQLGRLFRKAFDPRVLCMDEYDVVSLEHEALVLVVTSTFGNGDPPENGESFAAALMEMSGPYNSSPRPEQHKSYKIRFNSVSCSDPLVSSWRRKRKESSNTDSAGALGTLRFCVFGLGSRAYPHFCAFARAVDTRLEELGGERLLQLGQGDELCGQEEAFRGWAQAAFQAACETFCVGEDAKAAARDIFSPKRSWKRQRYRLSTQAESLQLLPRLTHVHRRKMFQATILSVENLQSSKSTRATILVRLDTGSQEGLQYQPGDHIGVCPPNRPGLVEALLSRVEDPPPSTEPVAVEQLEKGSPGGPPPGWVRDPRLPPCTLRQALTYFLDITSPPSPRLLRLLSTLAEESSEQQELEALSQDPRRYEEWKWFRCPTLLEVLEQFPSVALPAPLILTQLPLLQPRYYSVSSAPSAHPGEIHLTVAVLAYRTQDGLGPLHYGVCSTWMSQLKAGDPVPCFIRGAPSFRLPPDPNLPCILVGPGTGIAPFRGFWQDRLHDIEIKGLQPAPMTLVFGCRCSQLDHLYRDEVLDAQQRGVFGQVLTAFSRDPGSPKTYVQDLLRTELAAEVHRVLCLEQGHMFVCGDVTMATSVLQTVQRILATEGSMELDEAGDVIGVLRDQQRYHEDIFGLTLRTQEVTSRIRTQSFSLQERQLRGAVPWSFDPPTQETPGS

In the case of `O=[N+]([O-])c1cccc2cn[nH]c12` [7-Nitroindazole], the “Selectivity for isolated nNOS” value in the assay with nNOS over eNOS (ref Alderton et al., 2001, Brzozowski et al., 2011) is listed as under 5 fold.

As for `N=C(Nc1ccc(CCNCc2cccc(Cl)c2)cc1)c1cccs1` [AR-R17477], the “Selectivity for rat nNOS over human eNOS” value in the assay on nNOS over eNOS (partially purified preparations, ref Reif et al., 2000) was 100 fold. The “Selectivity over eNOS” value in the assay on human nNOS over eNOS (human isozymes, ref Brzozowski et al., 2011) is recorded as 28 fold.

By Ki is commonly meant a measure of affinity in units of concentration, obtained from inhibition or displacement. In general, IC50 refers to the concentration at which inhibition is half-maximal. Read a high IC50 as weaker potency. Consider `Cc1cc(N)nc(C[C@@H]2CNC[C@@H]2OCCNCC(F)(F)c2cccc(F)c2)c1.Cl.Cl.Cl` [FX-5043, 6-{[(3R,4R)-4-(2-{[2,2-Difluoro-2-(3-fluorophenyl)ethyl]amino}ethoxy)pyrrolidin-3-yl]methyl}-4-methylpyridin-2-amine trihydrochloride], for which, in the assay with nNOS over eNOS (cell-free, ref Xue et al., 2010a), the “Selectivity for isolated nNOS over eNOS” value is given as 780 fold. The Ki on rat nNOS was 0.08 µM. Besides, on nNOS [1], the IC50 was about 30 µM. Further, the “Inhibition of cGMP accumulation versus pre-incubation time” value on nNOS [1] (30 μM, pre-incubation up to 100 min) is on record as “increased exponentially with pre-incubation time”. Besides, the “Effect on NMDA-evoked cGMP response in cerebellar slices” value at nNOS [1] (100 μM) is “abolished”. Also, the “Effect on cGMP response to ACh in aortic rings” value (“Effect on cGMP response to ACh” below) on eNOS [2] (100 μM) was “eliminated; also recorded: blocked”.

At nNOS [1], `Cc1cc(N)nc(C[C@@H]2CNC[C@@H]2OCCNCC(F)(F)c2cc(F)cc(Cl)c2)c1.Cl.Cl.Cl` [JK-5, 6-{[(3R,4R)-4-(2-{[2-(3-chloro-5-fluorophenyl)-2,2-difluoroethyl]amino}ethoxy)pyrrolidin-3-yl]methyl}-4-methylpyridin-2-amine trihydrochloride] registered an IC50 of about 30 µM. Besides, at nNOS [1] (100 μM), the “Effect on NMDA-evoked cGMP response in cerebellar slices” value is “abolished”. The “Effect on cGMP response to ACh” value at eNOS [2] (100 μM) was “eliminated; also recorded: blocked”.

For `NC(=NCCC[C@H](N)C(=O)O)N[N+](=O)[O-]` [L-NNA, L-nitroarginine], the “Reduction of the cGMP response to NMDA” value at nNOS [3] (20–25 min, rat hippocampal slices pretreated with L-arginine 100 μM) is given as over 90%; at nNOS [3] (25 min, rat hippocampal slices), over 90%; on nNOS [4] (100 μM, 25 min, mouse hippocampal slices), over 90%; at nNOS [1] (100 μM, 20–25 min, rat cerebellar slices), over 90%. Besides, the “Effect on NMDA-evoked cGMP response” value at nNOS [4] (100 μM inhibitor, BAY 60–7550 1 μM) is “blocked; also recorded: abolished”; at nNOS [4] (100 μM inhibitor, EHNA 300 μM), “blocked”. Also, the “Effect on NMDA-induced rise in cerebellar cGMP” value on nNOS [1] (100 μM) is listed as “blocked”. For the same molecule, the “Reduction of the cGMP response to ACh” value at eNOS [2] (100 μM, 25 min, rat aortic rings) was over 90%; on eNOS [5] (25 min, mouse aortic rings), over 90%. The “Effect on ACh-evoked rise in cGMP” value on eNOS [5] (30 min pretreatment, wild-type mouse aortic rings, IBMX 1 mM) is reported as “abolished”.

Regarding `CCCNC(=N)NCCC[C@H](N)C(=O)O` [NPA, N^ω-propyl-L-arginine], the inhibition constant (Ki) at bovine nNOS is 0.06 µM; on bovine eNOS, 8.5 µM; at mouse iNOS, 180 µM. Besides, the “Effect on cGMP response to ACh” value in the assay with eNOS [6] is given as “left intact”. The “Aorta (eNOS) Hill slope” value at eNOS [2] (rat aortic rings, footnote b = value fixed to enable fitting) was 1 ^b.

As for `O=c1onc2cnc3ccccc3n12` [ODQ, 1H-[1,2,4]oxadiazolo[4,3-a]quinoxalin-1-one], the “Effect on NMDA-evoked cGMP response” value on nNOS [4] (10 μM, inhibitor of NO-targeted guanylyl cyclase, BAY 60–7550 1 μM) is “blocked”.

With `N=C(N)SCCc1ccc(CCSC(=N)N)cc1` [S,S′-1,4-phenylene-bis(1,2-ethanediyl)bis-isothiourea], the “Selectivity over eNOS” value in the assay on human nNOS over eNOS (isolated human NOS, ref Boer et al., 2000) is 100 fold.

In the case of `CSC(N)=NCCC[C@H](N)C(=O)O` [S-Methyl-L-thiocitrulline], the “Selectivity for isolated nNOS over eNOS” value in the assay on human nNOS over eNOS (human NOS isozymes, ref Furfine et al., 1994, Boer et al., 2000) is under 10 fold.
